# Results gathered from unrelated publications.
# Protocols differ between the studies behind these lines.
# Target: Macrophage-stimulating protein receptor (MST1R, Homo sapiens, UniProt Q04912)
Compound,observed,mode,technique,tested at,endpoint,result
Cn1cncc1[C@@](O)(COc1ccc(C#N)cc1-c1ccc(OC(F)(F)F)cc1)c1ccc(C#N)cc1,cell-free assay,,competition with immobilised ligand,1 µM,remaining binding,100%
COc1ncccc1-c1cnn2ccc(N3CCN(C(=O)OC(C)C)CC3)nc12,binding,,competition with immobilised ligand,1 µM,remaining binding,100%
Cn1cc(-c2cc(F)cc(N3CCn4c(cc5c4CCCC5)C3=O)c2CO)cc(Nc2ccc(N3CCN(C4COC4)CC3)cn2)c1=O,enzyme activity,inhibitor,,0.1 µM,inhibition,8%
CC(C)(C)c1cc(C=C(C#N)C#N)cc(Br)c1O,enzyme activity,inhibitor,,0.5 µM,remaining activity,105%
N#CC1(c2ccccn2)CCN(Cc2cc(C(=O)O)c(=O)n3ccccc23)CC1,cell-free assay,,competition with immobilised ligand,1 µM,remaining binding,100%
O=c1[nH]c2ccccc2n1C1CCN(Cc2ccc(-c3[nH]c4cc5ncnc5cc4nc3-c3ccccc3)cc2)CC1,cell-free assay,,,0.5 µM,remaining signal,111%
C#Cc1n[nH]c2c(-c3cn([C@@H](C)c4ccccc4)c(=O)[nH]c3=O)cc(F)cc12,enzyme activity,inhibitor,,0.1 µM,inhibition,38.6%
Cc1nn(C)cc1-c1nc2c(N3CCN(Cc4ccc(Cl)cc4)CC3)c(Cl)cnc2[nH]1,binding,,competition with immobilised ligand,1 µM,remaining binding,100%
Cn1cc(-c2cccc(N3CCc4c(sc5c4CC(C)(C)C5)C3=O)c2CO)cc(Nc2ccncn2)c1=O,enzyme activity,inhibitor,,1 µM,inhibition,11%
C#Cc1n[nH]c2c(-c3cn([C@@H](C)c4ccccn4)c(=O)[nH]c3=O)cc(F)cc12,enzyme activity,inhibitor,,0.1 µM,inhibition,47.6%
COc1cc(Nc2ncc(F)c(Nc3ccc4c(n3)NC(=O)C(C)(C)O4)n2)cc(OC)c1OC,binding,,competition with immobilised ligand,10 µM,inhibition,100%
